Measurements reported in PubChem BioAssay AID504383 (The Scripps Research Institute Molecular Screening Center, 2011).
Among all 2,500 compounds or so, about 1,200 (48%) were called active. The set was probably picked from earlier hits. This is one part of the list. Unmarked numbers belong to inactive results.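 The calls were made as follows: active = mean activation above the low control average plus 3 SD, as set in the primary screen (cut at about 12% in these data); inactive = the rest.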

Molecular target: Troponin I, cardiac muscle (Homo sapiens) + Troponin T, cardiac muscle (Homo sapiens) + Troponin C, slow skeletal and cardiac muscles (Homo sapiens) (UniProt P19429+P45379+P63316)
Experiment: cardiac RTF calcium sensitivity activators, confirmation, biochemical, IANBD-TnC fluorescence, triplicate (AID 504383);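 also: 0% = DMSO at 0.472 mM calcium and 100% = DMSO at 2.9 mM calcium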
Conditions: IANBD-labeled cardiac RTF, Ca2+ sensitivity fluorescence; at 7.2 µM; stronger effect = higher value; scaled from EC20 to saturating calcium; tested at EC20 calcium, 0.472 mM
Outline: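 material = labelled regulated thin filaments | probe or stimulus = Ca2+ 0.472 mM, EC20 level | dosing = single nominal compound dose of 7.2 µM | schedule = 15 min at 25 °C | signal = fluorescence intensity of labelled filaments | evaluation = fluorescence gain scaled between EC20 and EC100 calcium controls | benchmarks = low control EC20 calcium, high control EC100 calcium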

Row | Compound | activation
1 | CCN(C(=O)c1cnc(NC(C)C)cc1C(F)(F)F)c1ccc(Cl)cc1 | 4.41%
2 | CCOC(=O)/C(=C\C=C1/Sc2ccccc2N1CC)C(C)=O | 20% (active)
3 | O=C1NC(c2ccccc2)=C(c2nc3ccccc3s2)C(c2ccc(O)cc2)N1 (configuration not stated) | 2.85%
4 | CCOC(=O)c1c(C#N)c(SCC(=O)Nc2ccc(OC)cc2)nc2c1CN(CC)CC2 | 78.6% (active)
5 | Cn1cc(/C=C2\SC(=S)N(N3CCOCC3)C2=O)c2ccccc21 | 12.7% (active)
6 | CCCCCn1nc(-c2ccccc2)c2nc3ccccc3nc21 | 54.7% (active)
7 | COc1cc(/C=C2\SC(=Nc3ccc(Cl)c(C(=O)O)c3)NC2=O)c(Br)c(Br)c1O | 54% (active)
8 | CC1CCN(c2ccc(NC(=O)c3cccnc3)cc2)CC1 | 19.8% (active)
9 | O=c1[nH][nH]c(C(F)(F)F)c1C=Nc1cccc(Cl)c1 | 60% (active)
10 | CC(=O)c1cc(NC(=O)c2ccc(Cl)cc2)c(=O)oc1/C=C/N(C)C | 5.44%
11 | CCOCCCNc1ccc(-c2ccccc2)nn1 | 8.24%
12 | Cc1n[nH]c(C)c1N1C(=O)c2cccc3c(N4CCCCCC4)ccc(c23)C1=O | 5.61%
13 | O=C(CN1CCN(c2ccccc2F)CC1)NCc1ccc(Cl)cc1 | 13% (active)
14 | c1ccc2c(c1)CCCN2Cc1nnc2n1CCCCC2 | 92% (active)
15 | Cn1cccc1/C=C1/SC(=S)N(CC(=O)O)C1=O | 176% (active)
16 | CCN1/C(=C\c2ccc3ccccc3[n+]2CC)Sc2cc(C)ccc21 | 57.9% (active)
17 | O=C(NC(=S)Nc1ccc2oc(=O)ccc2c1)c1ccco1 | 90.7% (active)
18 | CCCN1CC=C2C(C#N)=C(N)C(C#N)(C#N)C(c3cc(OC)ccc3OC)C2C1 (configuration not stated) | 2.79%
19 | O=c1[nH]c2c(s1)C=Nc1ccccc1N2 | 2.27%
20 | O=C(c1ccc([N+](=O)[O-])cc1[N+](=O)[O-])n1cnc2ccccc21 | -1.33%
21 | COC(=O)C[n+]1cccc2ccccc21 | 212% (active)
22 | Oc1[nH]c2ccccc2c1N=Nc1ccccc1 | 26.4% (active)
23 | CCOC(=O)c1cc2n(c1N)-c1ccccc1C2=O | 71.8% (active)
24 | CCC(=O)N1CCC2(CC1)Oc1ccc(Cl)cc1C(=O)C21CC(c2cccnc2)=NO1 (configuration not stated) | 19.6% (active)
25 | CCOc1cc(/C=C2\N=C(SC(C)C(N)=O)N(c3ccc(OC(F)F)cc3)C2=O)ccc1O (configuration not stated) | 32.1% (active)

Row | Compound | activation
26 | CN(/N=C/c1ccc(-c2ccc([N+](=O)[O-])cc2)o1)c1ccccc1 | 30.8% (active)
27 | CCOC(=O)c1c(-c2ccc(C)cc2)csc1NC(=O)/C(C#N)=C/c1ccc(O)c(OC)c1 | 4.04%
28 | CCN(c1ccc(N=Cc2c(O)n(Cc3ccc(OC)cc3)c(=O)c3ccccc23)cc1)C(C)C | 9.81%
29 | Cc1ccc(CSc2nnc(SCC(=O)N/N=C/c3ccccc3OCC(=O)O)s2)cc1 | 15.5% (active)
30 | CCOC(=O)/C(C#N)=C/c1ccc(N2CCN(Cc3ccccc3)CC2)cc1 | 285% (active)
31 | CCOC(=O)c1cnc2ccccc2c1Nc1ccc(C(=O)O)cc1 | 161% (active)
32 | CCOC(=O)/C(=C\c1ccc(N2CCC(c3ccccc3)=N2)cc1)C(C)=O | 8.5%
33 | Cc1ccc(S(=O)(=O)NCCCCCC(=O)Nc2ccccc2C)cc1 | 34.1% (active)
34 | COc1ccc(/C=C2\CC/C(=C\c3ccc(OC)cc3OC)C2=O)c(OC)c1 | 50.4% (active)
35 | N#C/C(=C/c1ccc(N2CCOCC2)o1)C(=O)NC1CCCCC1 | -0.07%
36 | N#C/C(=C/c1ccc(N2CCCCCC2)o1)c1ccc(Cl)cc1 | 38.8% (active)
37 | CCCCC(=O)Nc1ccc(C(=O)Nc2ccc(OC)cc2[N+](=O)[O-])cc1 | 13.3% (active)
38 | O=C(NCC1CC1)Nc1cccc(Cl)c1 | 2.84%
39 | CCc1ccc(C2C(C#N)=C(N)SC(N)=C2C#N)s1 | 9.19%
40 | O=C(NCc1ccco1)c1cc(-c2cccc(Cl)c2)on1 | 4.34%
41 | CC(C)NC(=O)/C(C#N)=C/c1ccc(N(C)C)o1 | 7.34%
42 | COc1ccc(/C=N/N=C2/CC(C)(C)Cc3n[nH]c(=O)cc32)cc1 | 955% (active)
43 | O=C(NCc1ccc(F)cc1)c1cccc2c1C(=O)c1ccc(N3CCC(Cc4ccccc4)CC3)cc1S2(=O)=O | 4.35%
44 | CC(=O)c1sc2nc(-c3cccs3)cc(C(F)(F)F)c2c1N | -0.48%
45 | COc1ccc(NC(=O)CCN2CCCC2)c(OC)c1 | 80.7% (active)
46 | Cc1ccc(S(=O)(=O)Nc2ccc3ncccc3c2[N+](=O)[O-])cc1 | 11.6%
47 | C[n+]1ccc(/C=C/c2c[nH]c3ccccc23)cc1 | 45.7% (active)
48 | Brc1ccc(-c2cn3nc4c(nc3n2)CCCC4)cc1 | 22.8% (active)
49 | COC(=O)C1CSc2[nH]c(=O)sc2C1c1ccccc1 (configuration not stated) | 8.86%
50 | O=C1c2cccc3c(N4CCCCC4)ccc(c23)C(=O)N1c1cccc(O)c1 | 33.3% (active)

Row | Compound | activation
51 | O=C(O)c1ccccc1-c1c2cc(I)c(=O)c(I)c-2oc2c(I)c(O)c(I)cc12 | 5.23%
52 | O=C(OCCN1CCCCC1)c1ccccc1Br | 3.85%
53 | CCOC(=O)Nc1ccc(NCc2ccc(F)cc2)nc1N | 5.72%
54 | CCOc1ccc(-c2ncncc2-c2ccccc2OC)c(O)c1 | 5.97%
55 | Cc1c(Br)c(C(=O)N2CCc3ccccc32)nn1C | 3.1%
56 | C=CCN1C(=O)/C(=C\C=C2\N(C)c3ccccc3C2(C)C)SC1=S | 3.44%
57 | O=C(CSc1nc2ccccc2s1)NNC(=S)Nc1ccccc1 | 482% (active)
58 | CC(=O)Oc1ccc(NC(=O)Cc2ccccc2)c(C(=O)O)c1 | 34.2% (active)
59 | CCCN1C(=O)S/C(=C/c2ccc(N3CCOCC3)o2)C1=O | 94.3% (active)
60 | N#Cc1cccc(NC(=S)Nc2ccccc2)c1 | 6.24%
61 | CC1=N/C(=C/c2ccc([N+](=O)[O-])cc2)C(=O)N1c1ccc(Cl)cc1Cl | 6.42%
62 | CN1CCN(c2ccc(-c3cccc(NC(=O)COc4ccccc4)c3)nn2)CC1 | 25% (active)
63 | O=C(O)C1CCCCC1C(=O)Nc1ccc(-c2ccccc2)cc1 (configuration not stated) | 8.12%
64 | Cc1cc(/C=C2\NC(=S)N(C)C2=O)ccc1N1CCCC1 | 26.1% (active)
65 | O=C(O)c1ncc(-c2ccccc2)cn1 | 128% (active)
66 | COc1cccc(CC(NC(C)=O)C(=O)NC2CCN(c3nc(C)cc(C)c3C#N)CC2)c1OC (configuration not stated) | 34% (active)
67 | Cc1ccc2c(c1)c(/C=C/c1cc[n+](C)cc1)c(C)n2C | 11%
68 | O=C(CC1SC(N2CCCCC2)=NC1=O)Nc1ccc(C(=O)NCc2ccccc2)cc1 (configuration not stated) | 9.91%
69 | Cc1cccc(NC(=O)c2ccc(C(=O)c3ccccc3)cc2)n1 | 9.46%
70 | Cc1nccc(-c2cccc(N/N=C(\C#N)C(=O)c3ccccc3)c2)n1 | 6.06%
71 | CCCCn1c(=O)[nH]c2nc3cc(N)ccc3nc2c1=O | 0.26%
72 | C[C@@H]1C=C(C(=O)N2CCOCC2)O[C@H](OCc2ccc(CO)cc2)C1 | 6.41%
73 | N#C/C(=C\C=C\c1ccccc1)c1nc(-c2ccc3c(c2)OCO3)cs1 | 7.13%
74 | CN(Cc1ccccc1)C(=O)c1cccc(N2C(=O)NC3CC2(C)Oc2ccccc23)c1 (configuration not stated) | 54% (active)
75 | Oc1sc(C=Nc2ccccc2)c2ccccc12 | 12.9% (active)

Row | Compound | activation
76 | C=CCNC(=O)NC(=O)COC(=O)CC(NC(N)=O)c1ccc(Cl)cc1 (configuration not stated) | 154% (active)
77 | CCOc1ccc(C(=O)NCC(=O)N2CCC3CCCCC3C2)cc1OCC (configuration not stated) | 167% (active)
78 | N=C1c2ccccc2CN1c1ccc(S(=O)(=O)N2CCCCC2)cc1 | 49.2% (active)
79 | COc1cccc(/C(O)=C/c2nc3ccc(C(=O)NCCc4cccc(C)c4)cc3[nH]c2=O)c1 | 9.81%
80 | CC[n+]1c(/C=C/N(C)c2ccccc2)oc2ccccc21 | 0.87%
81 | COc1ccc(OC)c(C2=C/C(=C/c3ccccn3)C(=O)O2)c1 | 6.12%
82 | O=S(=O)(/C=C/c1ccccc1)N1CCc2ccccc2C1 | 11.1%
83 | O=c1ccc2c(-c3ccccc3)c3ccc(O)cc3oc-2c1 | 88.1% (active)
84 | CCOC(=O)C1=C(C)NC(=O)/C1=C\N(C)C | 3.21%
85 | CCOC(=O)N1CCC(Nc2nc3ccccc3nc2NS(=O)(=O)c2ccc(Cl)cc2)CC1 | 11.1%
86 | COc1ccc(-[n+]2c(C)cc(/C=C3\Sc4ccccc4N3C)cc2C)cc1 | 249% (active)
87 | O=C(C1=NN(c2ccccc2)C2C(=O)N(c3ccc(Cl)cc3)C(=O)C12)c1ccccc1 (configuration not stated) | 2.79%
88 | COc1ccc(-c2nc(/C=C3\C(C)=Nc4ccccc43)c(O)o2)cc1 | 12.1% (active)
89 | CCOc1ccc(Cn2c3ccc(OC)cc3c3nc4ccccc4nc32)cc1 | 81.5% (active)
90 | COc1cc(/C=C/C=C2/CC/C(=C/C=C/c3ccc(O)c(OC)c3)C2=O)ccc1O | 19.4% (active)
91 | COc1ccc(NC(=O)CNS(=O)(=O)c2cccs2)cc1 | 7.87%
92 | CCOC(=O)c1ccccc1-n1nnnc1C | 1.99%
93 | CN1CCN(C(=O)c2cc3ccccc3[nH]2)CC1 | 6.99%
94 | O=C1CCN2C=Nc3cccc4ccc1c2c34 | 13.7% (active)
95 | COC(=O)C1(C)NC(c2ccc(C)cc2)C2C(=O)N(c3ccc(F)cc3)C(=O)C21 (configuration not stated) | 17% (active)
96 | CC1C/C(=C/c2cccn2C)C(=O)/C(=C/c2cccn2C)C1 (configuration not stated) | 11.4%
97 | O=C(O)CN1C(=O)/C(=C/c2ccc(SCc3ccccc3)o2)SC1=S | 39.7% (active)
